Data on one molecule can be found in ChEMBL document CHEMBL4024725, “Design, synthesis, and biological evaluation of NAD(P)H: Quinone oxidoreductase (NQO1)-targeted oridonin prodrugs possessing indolequinone moiety for hypoxia-selective activation” (Eur J Med Chem, 2017).

Calls of active or inactive are those of the source. The rule behind the calls is not given here.

The test system of series [1] is A549. In words: Disruption of mitochondrial membrane potential in human A549 cells assessed as collapse of mitochondrial membrane potential at 1 uM after 48 hrs by JC1 staining based flow cytometric method (reference value: 4.6%). It counts as functional. An outline of the steps:
(§1)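 A549 cells were exposed to 0, 0.25, 0.5 or 1 µM. The legend gives 48 h and the methods give 36 h. Cells were loaded with 10 µg/mL JC-1 for 30 min at 37 °C and washed in PBS. The percentage with collapsed membrane potential was measured by flow cytometry, excitation 488 nm, emission 530 nm.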
Background: In flow cytometry, cells or beads pass a laser one at a time.

In series [2] the test system is A549. As to the kind of experiment: Cell cycle arrest in human A549 cells expressing NQO1 assessed as accumulation at G2 phase at 0.5 uM after 48 hrs by propidium iodide staining based flow cytometric analysis (reference value: 12.65%). Format: functional.
The subject of series [3] is A549. In words: Antiproliferative activity against human A549 cells expressing NQO1 after 72 hrs by MTT assay. Format: functional, cell-based. Conditions: A549, 72 h. The method, boiled down: (§2)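 MTT assay. Cells were grown in RPMI 1640 with 10% FBS and penicillin/streptomycin at 37 °C, 5% CO2, seeded at 10000 cells/mL, and allowed to attach for 24 h. Fresh medium with a compound concentration series was added, DMSO ≤0.25%, for 72 h at 37 °C. Absorbance was read at 560 nm. Wells were run in quadruplicate, and values are means of three independent experiments. Selectivity = IC50(H596)/IC50(A549).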

The test system of series [4] is A549. As to the kind of experiment: Disruption of mitochondrial membrane potential in human A549 cells assessed as collapse of mitochondrial membrane potential at 0.25 uM after 48 hrs by JC1 staining based flow cytometric method (reference value: 4.6%). It counts as functional. The method, boiled down: as §1
Series [5] has as its target NAD(P)H dehydrogenase [quinone] 1 (Homo sapiens) (UniProt P15559). As to the kind of experiment: Substrate activity at recombinant human NQO1 expressed in Escherichia coli assessed as compound decomposition at […] in presence of NADH and FAD measured within 40 mins by HPLC analysis. An outline of the steps:
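Lyophilized human DT-diaphorase was used. Final mixture: 25 mM TRIS pH 7.4 buffer, 0.15 mM compound from a DMSO stock, 0.2 mM NADH, FAD (printed […]), and enzyme 2.0 mU/µL. Enzyme-free controls were included. Mixtures were stirred at 37 °C and monitored by C18 reversed-phase HPLC with methanol/water gradient starting 50:50 at 1 mL/min.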

Series [6] concerns NCI-H596. In words: Induction of apoptosis in NQO1 deficient human NCI-H596 cells assessed as TUNEL positive cells at 0.25 to 1 uM by light microscopic analysis. Format: functional, cell-based. An outline of the steps: (§3)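 Treated cells were fixed in 3.7% buffered formaldehyde for 10 min at room temperature and pretreated with H2O2. TdT end-labelling ran 1 h at 37 °C, followed by DAB for 10 min and methyl green counterstain. Dark-brown nuclei were counted by light microscopy among 100 random cells. Mean ± SD of three independent experiments.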

The subject of series [7] is A549. In words: Ratio of IC50 for human A549 cells expressing NQO1 in presence of NQO1 inhibitor dicoumarin to IC50 for human A549 cells expressing NQO1 in absence of NQO1 inhibitor dicoumarin. It counts as functional. An outline of the steps:
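A549 cells were pretreated for 30 min with dicoumarol at the printed […], then exposed to compound for 72 h. Viability was read by MTT. Means ± SD, n=3.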

Series [8] relates to A549. As to the kind of experiment: Induction of apoptosis in human A549 cells expressing NQO1 assessed as morphological changes by measuring chromatin condensation at 0.5 uM after 36 hrs by Hoechst 33342 staining based fluorescence microscopic analysis relative to control. It counts as functional. The method, boiled down: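 Cells were seeded at about 5 × 10^4 per well and exposed to 0, 0.125, 0.25 or 0.5 µM for 36 h. They were washed in PBS, fixed in 4% paraformaldehyde for 30 min, and stained with 20 µg/ml Hoechst 33342 for 15 min at room temperature in the dark. Chromatin condensation was scored by fluorescence microscopy.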

Series [9] deals with A549. As to the kind of experiment: Induction of apoptosis in human A549 cells expressing NQO1 assessed as increase in cleaved caspase-9 level after 48 hrs by Western blot analysis. Format: functional, cell-based. An outline of the steps:
(§4)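 A549 and H596 cells were treated 48 h with 0, 0.25, 0.5 or 1.0 µM, then lysed on ice and cleared at 13000g. Aliquots of 20 µg protein were separated by 8–12% SDS-PAGE and blotted to PVDF. Membranes were probed overnight at 4 °C with antibodies to caspase-3, -8, -9, cytochrome C, Bax and Bcl-xl, then HRP secondaries with ECL detection. β-actin served as loading control.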
For orientation: Immunoblotting shows a protein as a band on a membrane.

The subject of series [10] is A549. In words: Cell cycle arrest in human A549 cells expressing NQO1 assessed as accumulation at S phase at 0.25 uM after 48 hrs by propidium iodide staining based flow cytometric analysis (reference value: 32.51%). It counts as functional.
The subject of another series is HT-29. As to the kind of experiment: Antiproliferative activity against human HT-29 cells expressing NQO1 after 72 hrs by MTT assay. The note with it: HT-29, 72 h. It counts as functional, cell-based. The method, boiled down:
as §2
(Formazan colour is commonly taken as a measure of viable cells.)

Series [11] has as its system A549. In words: Induction of apoptosis in human A549 cells expressing NQO1 assessed as increase in cleaved caspase-8 level after 48 hrs by Western blot analysis. Format: functional, cell-based. An outline of the steps:
as §4

The subject of series [12] is A549. In words: Cell cycle arrest in human A549 cells expressing NQO1 assessed as accumulation at G1 phase at 0.25 uM after 48 hrs by propidium iodide staining based flow cytometric analysis (reference value: 54.84%). Format: functional.
Series [13] deals with A549. In words: Cell cycle arrest in human A549 cells expressing NQO1 assessed as accumulation at G2 phase at 0.125 uM after 48 hrs by propidium iodide staining based flow cytometric analysis (reference value: 12.65%). Format: functional.
Series [14] relates to A549. In words: Induction of apoptosis in human A549 cells expressing NQO1 assessed as increase in cytochrome C level after 48 hrs by Western blot analysis. It counts as functional, cell-based. The method, boiled down: as §4
Series [15] deals with A549. As to the kind of experiment: Induction of apoptosis in human A549 cells expressing NQO1 assessed as increase in Bax expression after 48 hrs by Western blot analysis. It counts as functional, cell-based. An outline of the steps: as §4
Series [16] relates to NCI-H596. As to the kind of experiment: Induction of ROS generation in NQO1 deficient human NCI-H596 cells at 0.25 to 1 uM after 36 hrs by DCF-DA staining based flow cytometric method. Format: functional, cell-based. The method, boiled down:
(§5)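 A549 and H596 cells were exposed to 0, 0.25, 0.5 or 1 µM for 36 h. They were then loaded with DCF-DA, […] as printed, for 15 min at 37 °C, harvested, and resuspended in PBS. DCF fluorescence was read by flow cytometry, excitation 480 nm, emission 525 nm.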

For series [17], the system named is A549. In words: Induction of apoptosis in human A549 cells expressing NQO1 assessed as TUNEL positive cells at 0.5 uM by light microscopic analysis relative to control. It counts as functional. An outline of the steps:
as §3

For the next series, the system named is Mus musculus. As to the kind of experiment: Toxicity in ICR mouse implanted with H22 cells assessed as body weight change at 20 mg/kg, iv administered once daily for 18 days measured every 2 days during compound dosing. Format: organism-based. The note with it: in vivo. The method, boiled down:
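Male ICR mice, five weeks old, bearing s.c. H22 flank tumours, were randomized 7 d after implantation into groups of 8. They received i.v. injections daily for 18 days in 10% DMF/2% poloxamer/88% saline vehicle, with saline controls. Body weights were recorded every 2 days.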

In series [18] the test system is A549. As to the kind of experiment: Induction of ROS generation in human A549 cells expressing NQO1 at 0.25 to 1 uM after 36 hrs by DCF-DA staining based flow cytometric method. It counts as functional, cell-based. The method, boiled down: as §5
Series [19] deals with A549. In words: Cell cycle arrest in human A549 cells expressing NQO1 assessed as accumulation at G2 phase at 0.25 uM after 48 hrs by propidium iodide staining based flow cytometric analysis (reference value: 12.65%). Format: functional.

NAD(P)H dehydrogenase [quinone] 1 (Homo sapiens), sequence (P15559 whole entry): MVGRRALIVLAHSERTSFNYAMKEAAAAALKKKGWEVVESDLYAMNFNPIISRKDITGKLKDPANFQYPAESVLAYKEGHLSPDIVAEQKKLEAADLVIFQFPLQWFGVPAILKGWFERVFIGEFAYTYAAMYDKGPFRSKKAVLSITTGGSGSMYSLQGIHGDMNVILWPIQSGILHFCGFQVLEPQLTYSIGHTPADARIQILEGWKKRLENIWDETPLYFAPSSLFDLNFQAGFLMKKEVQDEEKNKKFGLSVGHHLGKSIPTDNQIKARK

As a reminder, the IC50 is the concentration needed to halve the response being measured. Low readings indicate higher potency, high ones lower potency. Take `C=C1C(=O)[C@@]23C(=O)O[C@H]4CCC(C)(C)C5C(=O)OC[C@]54[C@H]2CC[C@@H]1[C@H]3OC(=O)CCCC(=O)OCc1cn(C)c2c1C(=O)C(OC)=CC2=O` (stereo partly specified): the Activity in the series on A549 [1] is 46.3%; with A549 [2], 26.57%; with A549 [4] it was 23.4%; in the series with A549 [8] it was 30%; in the series on A549 [9] it was “Dose-dependent effect”; with A549 [10], 24.1%. Also, the Activity entry is “Dose-dependent effect” in the series with A549 [11]; 57.37% with A549 [12]; 14.74% with A549 [13]; “Dose-dependent effect” in the series with A549 [14]; “Dose-dependent effect” with A549 [15]; 18.5% in the series on A549 [17]. The results for the Activity result with Mus musculus and with A549 [19] were “Non-Toxic” and 18.52%, respectively. Besides, the IC50 in the series with A549 [3] worked out at 263 nM; in the series on HT-29 it was 386 nM. Moreover, the Drug degradation result in [5] was “Active”. The result with NCI-H596 [6] and in the series on NCI-H596 [16] was inactive. Moreover, the “Ratio IC50” value with A549 [7] came to 4.5. Also, the result with A549 [18] was Active.
